Measurements reported in paper PMC10925177 (bioRxiv, 2024).

Tests used:
G9a = target: T1, G9a (Homo sapiens, UniProt Q96KQ7); test: G9a radioactive methyltransferase assay; assay type: biochemical; conditions: indicated concentrations, duplicate (Figure 4B)
T1 sequence (Q96KQ7 1-1210): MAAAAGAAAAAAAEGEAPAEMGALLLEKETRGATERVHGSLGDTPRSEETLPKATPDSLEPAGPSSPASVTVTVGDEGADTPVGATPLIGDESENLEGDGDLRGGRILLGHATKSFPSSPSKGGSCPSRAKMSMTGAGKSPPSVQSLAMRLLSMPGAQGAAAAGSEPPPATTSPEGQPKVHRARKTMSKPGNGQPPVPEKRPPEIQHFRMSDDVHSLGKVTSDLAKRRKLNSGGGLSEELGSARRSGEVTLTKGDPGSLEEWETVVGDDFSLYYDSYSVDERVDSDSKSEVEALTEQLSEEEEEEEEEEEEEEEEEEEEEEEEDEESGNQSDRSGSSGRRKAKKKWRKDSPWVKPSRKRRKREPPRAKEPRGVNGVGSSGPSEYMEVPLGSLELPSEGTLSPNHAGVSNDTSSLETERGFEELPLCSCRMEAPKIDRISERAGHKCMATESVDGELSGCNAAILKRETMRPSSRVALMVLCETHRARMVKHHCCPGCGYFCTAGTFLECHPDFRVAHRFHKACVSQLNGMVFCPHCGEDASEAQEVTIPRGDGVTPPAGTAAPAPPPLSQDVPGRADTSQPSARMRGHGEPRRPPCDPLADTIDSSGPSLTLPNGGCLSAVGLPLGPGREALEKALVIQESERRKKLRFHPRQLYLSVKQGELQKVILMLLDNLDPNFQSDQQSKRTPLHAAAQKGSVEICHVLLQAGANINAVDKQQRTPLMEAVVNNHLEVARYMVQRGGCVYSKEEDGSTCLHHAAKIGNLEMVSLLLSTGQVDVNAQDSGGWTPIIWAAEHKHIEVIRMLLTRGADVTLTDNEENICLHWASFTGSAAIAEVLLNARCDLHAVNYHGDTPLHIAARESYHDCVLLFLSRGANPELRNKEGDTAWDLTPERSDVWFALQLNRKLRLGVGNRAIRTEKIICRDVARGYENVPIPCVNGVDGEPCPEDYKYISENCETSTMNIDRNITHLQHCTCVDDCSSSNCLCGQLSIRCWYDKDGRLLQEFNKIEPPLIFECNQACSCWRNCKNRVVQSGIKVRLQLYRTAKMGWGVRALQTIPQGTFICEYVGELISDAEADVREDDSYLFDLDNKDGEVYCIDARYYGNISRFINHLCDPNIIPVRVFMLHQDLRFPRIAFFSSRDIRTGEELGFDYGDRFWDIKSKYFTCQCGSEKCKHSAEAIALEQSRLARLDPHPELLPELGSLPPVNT
In short: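 Enzyme activity was measured with a radioisotope-based MT HotSpot methyltransferase assay run by a contract laboratory. Test compounds were run at the indicated concentrations, in duplicate. Data are mean ± SD of the two duplicate experiments.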

GLP mRNA = test: RT-qPCR of GLP mRNA in H1299 cells; assay type: cell-based; conditions: 3 μM, 24 h, normalized to DMSO
In short: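 H1299 cells were treated with DMSO or test compound at 3 μM for 24 h. Total RNA was extracted and reverse-transcribed to cDNA. qPCR used gene-specific primers for G9a and GLP, and a GAPDH primer set was included.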

22Rv1 cells = test: Clonogenicity assay in 22Rv1 cells; assay type: cell-based; conditions: 8 days treatment, crystal violet
In short: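 22Rv1 cells were seeded at 50,000 per well in 6-well plates. They were treated continuously with the test compound at the indicated concentrations for 8 days, then stained with 0.5% crystal violet. Three independent biological experiments were run.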

SET7/9 = target: T2, SET7/9 (Homo sapiens, UniProt Q8WTS6); test: Western blot of SET7/9 protein level in 22Rv1 cells; assay type: cell-based; conditions: indicated concentration, 24 h, WB
T2 sequence (Q8WTS6 1-366): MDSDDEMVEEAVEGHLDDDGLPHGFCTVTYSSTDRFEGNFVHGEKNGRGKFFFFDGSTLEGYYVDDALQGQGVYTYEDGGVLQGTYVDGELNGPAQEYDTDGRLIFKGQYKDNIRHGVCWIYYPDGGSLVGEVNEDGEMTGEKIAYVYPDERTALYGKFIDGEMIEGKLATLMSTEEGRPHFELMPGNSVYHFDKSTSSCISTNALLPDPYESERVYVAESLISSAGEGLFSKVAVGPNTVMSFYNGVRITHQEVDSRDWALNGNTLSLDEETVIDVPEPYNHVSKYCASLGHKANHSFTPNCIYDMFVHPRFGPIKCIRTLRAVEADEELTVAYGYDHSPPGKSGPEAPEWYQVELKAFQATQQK
In short: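 22Rv1 cells were treated with the test compound at the indicated concentrations for 24 h. Cells were lysed in RIPA containing protease inhibitor cocktail, and protein was resolved by SDS-PAGE and transferred to PVDF. Primary antibody was applied overnight at 4 °C, with β-actin as loading control. Blots are representative of two independent experiments.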

[1] = Mouse PK study, single IP administration; assay type: in vivo; conditions: C57BL/6 mice

Question: What does the source list for COc1cc2c(NC3CCN(CCCC(=O)NCCCCCCCCCCCC(=O)N[C@H](C(=O)N4C[C@H](O)C[C@H]4C(=O)NCc4ccc(-c5scnc5C)cc4)C(C)(C)C)CC3)nc(N3CCC(F)(F)CC3)nc2cc1OCCCN1CCCC1 [Compound 10, (2S,4R)-1-((S)-2-(12-(4-(4-((2-(4,4-difluoropiperidin-1-yl)-6-methoxy-7-(3-(pyrrolidin-1-yl)propoxy)quinazolin-4-yl)amino)piperidin-1-yl)butanamido)dodecanamido)-3,3-dimethylbutanoyl)-4-hydroxy-N-(4-(4-methylthiazol-5-yl)benzyl)pyrrolidine-2-carboxamide]?
Answer: inhibition of G9a enzymatic activity (G9a): similarly inhibited; mRNA levels of GLP (GLP mRNA): did not significantly alter; inhibition of 22Rv1 cell colony formation (22Rv1 cells): able to inhibit; SET7/9 degradation (SET7/9): cannot induce the degradation; Cmax ([1]; IP, 50 mg/kg, plasma, HCl salt form): 27 ± 0.6 µM; plasma exposure levels maintained up to 8 h ([1]; IP, 50 mg/kg, up to 8 h): > 5 µM; clinical signs in the PK study ([1]; single IP 50 mg/kg): no clinical signs were observed; tolerability in the PK study ([1]; single IP 50 mg/kg): well tolerated
